Measurements from ChEMBL document CHEMBL2390938, “Synthesis and anti-inflammatory evaluations of β-lapachone derivatives” (Bioorg Med Chem, 2013).
One block for each molecule: values may come before it. The source made the active and inactive calls. No cut-off for these calls is given here.

Experiments:
[1] = system: RAW264.7; assay: Antiinflammatory activity in mouse RAW264.7 cells assessed as inhibition of LPS-induced COX-2 expression at 0.5 uM incubated for 2 hrs prior to LPS challenge measured after 24 hrs by Western blot analysis; assay type: functional, cell-based
Method in brief: (§1)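 Cells at 5 × 10^5/well, pretreated 2 h, then LPS 0.1 µg/mL for 24 h. Lysed in RIPA and protein assayed by Bradford. 20–50 µg separated on 8–15% SDS-PAGE and blotted to PVDF. Probed for murine iNOS or COX-2, HRP secondary, ECL detection, densitometry. Means + S.D. of 3 experiments in triplicate.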

[2] = system: RAW264.7; assay: Antiinflammatory activity in mouse RAW264.7 cells assessed as inhibition of LPS-induced nitric oxide production after 24 hrs by Griess assay; assay type: functional, cell-based; conditions: RAW264.7, 24 h
Method in brief: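 Nitrite in medium read by Griess reagent (1% sulfanilamide, 0.1% naphthylethylenediamine in 5% phosphoric acid) mixed 1:1 with medium for 5 min. Absorbance at 550 nm, quantified against a sodium nitrite standard in culture medium.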

[3] = system: RAW264.7; assay: Antiinflammatory activity in mouse RAW264.7 cells assessed as inhibition of LPS-induced iNOS expression at 0.5 uM incubated for 2 hrs prior to LPS challenge measured after 24 hrs by Western blot analysis; assay type: functional, cell-based; method in brief: as §1
[4] = system: RAW264.7; assay: Cytotoxicity against mouse RAW264.7 cells assessed as cell viability after 24 hrs by MTS assay; assay type: cell-based; conditions: RAW264.7, 24 h
Method in brief: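 Cells seeded 5 × 10^4/well and exposed 24 h. MTS added, 1 h at 37 °C, absorbance read at 490 nm. Percent of control = Ab treated/Ab control × 100 (n = 3). IC50 is the concentration cutting absorbance by 50%, taken from the linear portion of the curve.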

[5] = Induction of nitric oxide scavenging activity assessed as nitrite level at 10 uM at room temperature after 60 mins by Griess assay in presence of light and SNP; assay type: physicochemical; conditions: 1 h
Method in brief: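 Sodium nitroprusside 2.5 mM in PBS incubated alone or with compound (10 µM) in light at room temperature for 60 min. Nitrite then measured by Griess reaction. 1400 W (10 µM) as comparator.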

[6] = molecular target: T1, MAP kinase p38 (Mus musculus) (UniProt P47811+O08911+Q9WUI1+Q9Z1B7); assay: Inhibition of p38 MAPK phosphorylation in LPS-induced mouse RAW264.7 cells incubated for 2 hrs prior to LPS challenge measured after 24 hrs by Western blot analysis; assay type: cell-based
Method in brief: (§2)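 Cells at 5 × 10^5/well, pretreated 2 h, then LPS 0.1 µg/mL for 24 h. 15 µg lysate protein run on 8% SDS-PAGE. p38 and p-p38 detected by Western blot with densitometry. Relative density = p-p38/β-actin. Means + S.D. of 3 experiments in triplicate.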

[7] = system: RAW264.7; assay: Antiinflammatory activity in mouse RAW264.7 cells assessed as inhibition of LPS-induced iNOS expression incubated for 2 hrs prior to LPS challenge measured after 24 hrs by Western blot analysis; assay type: functional, cell-based; method in brief: as §1
[8] = system: RAW264.7; assay: Antiinflammatory activity in mouse RAW264.7 cells assessed as inhibition of LPS-induced MMP-9 expression incubated for 2 hrs prior to LPS challenge measured after 24 hrs by gelatin zymographic analysis; assay type: functional, cell-based
Method in brief: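 Cells plated 16–18 h, then treated with LPS 0.1 µg/ml plus compound (0.5, 1.0, 2.0 µM). Medium collected at 24 h and concentrated. Run on 7.5% acrylamide gel containing 2 mg/ml gelatin. Gel renatured in Triton X-100, then buffer overnight at 37 °C, developed 16–18 h in Tris pH 7.5/NaCl/CaCl2. Coomassie stain. MMP-9 band scanned, expressed as % of control.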

[9] = molecular target: T1, MAP kinase p38 (Mus musculus); assay: Inhibition of p38 MAPK phosphorylation in mouse RAW264.7 cells at 0.5 to 2 uM by Western blot analysis; assay type: cell-based; method in brief: as §2
[10] = system: RAW264.7; assay: Antiinflammatory activity in mouse RAW264.7 cells assessed as downregulation of LPS-induced iNOS mRNA expression incubated for 2 hrs prior to LPS challenge measured after 9 hrs by RT-PCR analysis; assay type: functional, cell-based
Method in brief: (§3)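 Cells at 5 × 10^5/well, pretreated 2 h, then LPS 0.1 µg/mL for 9 h. Total RNA isolated with Trizol. 1 µg RNA reverse-transcribed with oligo dT primers. Amplicons run on 3% agarose gel, band intensity normalized to GAPDH. Means + S.D. of 3 experiments in triplicate.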

[11] = system: RAW264.7; assay: Antiinflammatory activity in mouse RAW264.7 cells assessed as downregulation of LPS-induced TNFalpha expression incubated for 2 hrs prior to LPS challenge measured after 24 hrs by ELISA; assay type: functional, cell-based
Method in brief: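 Cells seeded 5 × 10^5/well, pretreated 2 h with compound (0.5, 1.0, 2.0 or 5.0 µM), then LPS 0.1 µg/mL for 24 h. TNF-α measured in culture medium by ELISA kit. Means + S.D. of 3 separate experiments in triplicate.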

[12] = system: RAW264.7; assay: Antiinflammatory activity in mouse RAW264.7 cells assessed as inhibition of LPS-induced COX-2 expression incubated for 2 hrs prior to LPS challenge measured after 24 hrs by Western blot analysis; assay type: functional, cell-based; method in brief: as §1
[13] = molecular target: Transcription factor p65 (Mus musculus) (UniProt Q04207); assay: Inhibition of NFkappaB p65 nuclear translocation in LPS-stimulated mouse RAW264.7 cells after 24 hrs by DAPI staining-based laser confocal immunofluorescent microscopic analysis; assay type: cell-based
Method in brief: (§4)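 Cells grown on glass coverslips 24 h, then given LPS 0.1 µg/mL and/or compound 0.5 µM. Fixed in 4% paraformaldehyde, permeabilized with 0.2% Triton X-100. Anti-p65 antibody applied 24 h, then Alexa 568 secondary 1 h. Nuclei stained with DAPI. Imaged by confocal microscopy.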

[14] = system: RAW264.7; assay: Antiinflammatory activity in mouse RAW264.7 cells assessed as inhibition of LPS-induced iNOS expression at 0.5 to 2 uM incubated for 2 hrs prior to LPS challenge measured after 24 hrs by Western blot analysis; assay type: functional, cell-based; method in brief: as §1
[15] = system: RAW264.7; assay: Antiinflammatory activity in mouse RAW264.7 cells assessed as downregulation of LPS-induced iNOS mRNA expression at 2 uM incubated for 2 hrs prior to LPS challenge measured after 9 hrs by RT-PCR analysis; assay type: functional, cell-based; method in brief: as §3
[16] = system: RAW264.7; assay: Antiinflammatory activity in mouse RAW264.7 cells assessed as inhibition of LPS-induced COX-2 expression at 0.5 to 2 uM incubated for 2 hrs prior to LPS challenge measured after 24 hrs by Western blot analysis; assay type: functional, cell-based; method in brief: as §1
[17] = molecular target: Transcription factor p65 (Mus musculus) (UniProt Q04207); assay: Inhibition of NFkappaB p65 nuclear translocation in mouse RAW264.7 cells after 24 hrs by DAPI staining-based laser confocal immunofluorescent microscopic analysis; assay type: cell-based; method in brief: as §4
[18] = system: RAW264.7; assay: Antiinflammatory activity in mouse RAW264.7 cells assessed as inhibition of LPS-induced PGE2 production; assay type: functional, cell-based

Transcription factor p65 (Mus musculus), sequence (Q04207 whole entry): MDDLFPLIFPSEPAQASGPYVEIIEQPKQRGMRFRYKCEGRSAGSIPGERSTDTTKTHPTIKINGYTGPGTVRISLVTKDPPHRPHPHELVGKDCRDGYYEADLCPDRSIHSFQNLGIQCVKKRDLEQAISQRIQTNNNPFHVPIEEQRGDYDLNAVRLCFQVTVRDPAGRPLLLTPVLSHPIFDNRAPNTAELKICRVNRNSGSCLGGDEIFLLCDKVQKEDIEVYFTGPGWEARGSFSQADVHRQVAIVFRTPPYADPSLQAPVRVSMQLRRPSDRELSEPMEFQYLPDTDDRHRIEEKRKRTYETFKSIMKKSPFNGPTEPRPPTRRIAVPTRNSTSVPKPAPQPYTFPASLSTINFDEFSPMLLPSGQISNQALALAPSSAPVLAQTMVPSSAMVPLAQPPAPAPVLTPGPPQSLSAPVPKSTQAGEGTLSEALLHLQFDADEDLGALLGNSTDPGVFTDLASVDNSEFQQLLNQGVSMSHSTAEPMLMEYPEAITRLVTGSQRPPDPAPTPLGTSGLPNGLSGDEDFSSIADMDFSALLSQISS

Compound: O=C1C=C(Oc2ccccc2)c2ccccc2C1=O
inhibition [1]: Active
IC50 [2]: 0.85 µM
inhibition [3]: Active
IC50 [4]: 28.5 µM
Activity [5]: Not Active

Compound: COc1ccc(NC2=CC(=O)/C(=N\O)c3ccccc32)cc1
IC50 [2]: 0.87 µM
IC50 [4]: 4.69 µM

Compound: CC(=N)NCc1cccc(CN)c1 [1400W]
inhibition [14]: Active
IC50 [2]: 0.2 µM
Activity [15]: Active
inhibition [16]: Active
IC50 [4]: 47.5 µM
Activity [5]: Not Active

Compound: COc1ccc(OC2=CC(=O)/C(=N\O)c3ccccc32)cc1
inhibition [1]: Active
IC50 [2]: 1.29 µM
inhibition [3]: Active
IC50 [4]: 20.6 µM
Activity [5]: Not Active

Compound: COc1ccc(NC2=CC(=O)C(=O)c3ccccc32)cc1
IC50 [2]: 0.81 µM
IC50 [4]: 1.84 µM

Compound: COc1ccc(-c2nc3c4ccoc4c4ccccc4c3[nH]2)cc1
IC50 [18]: 0.047 µM

Second part, led by results:

inhibition [6]: Dose-dependent effect
IC50 [2]: 0.74 µM
inhibition [9]: inactive
Activity [5]: Not Active
inhibition [13]: Active
Compound: COc1ccc(OC2=CC(=O)C(=O)c3ccccc32)cc1
inhibition [7]: Dose-dependent effect
inhibition [8]: Dose-dependent effect
Activity [10]: Dose-dependent effect
Activity [11]: Dose-dependent effect
inhibition [12]: Dose-dependent effect
IC50 [4]: 31.7 µM

inhibition [6]: Dose-dependent effect
IC50 [2]: 0.47 µM
Activity [5]: Not Active
Compound: CC1(C)CCC2=C(O1)c1ccccc1C(=O)C2=O [LAPACHONE]
inhibition [7]: Dose-dependent effect
inhibition [8]: Dose-dependent effect
Activity [10]: Dose-dependent effect
Activity [11]: Dose-dependent effect
inhibition [12]: Dose-dependent effect
IC50 [4]: 4.06 µM

IC50 [2]: 0.63 µM
Compound: O=C1C=C(Nc2ccccc2)c2ccccc2/C1=N/O
IC50 [4]: 1.67 µM

inhibition [17]: Active
Compound: Nc1ncnc2c1ncn2[C@@H]1O[C@H](CO)C[C@H]1O
